Experimental data: ChEMBL document CHEMBL3616444, “Design, synthesis and pharmacological evaluation of pyrimidobenzothiazole-3-carboxylate derivatives as selective L-type calcium channel blockers” (Bioorg Med Chem, 2015)

Columns and labels:
[1] = test system: Rattus norvegicus; test: Antihypertensive activity in Norwegian albino rat assessed as inhibition of systolic blood pressure at 10 mg/kg, po after 3 hrs by invasive carotid artery cannulation method relative to control; assay type: functional
[2] = Inhibition of porcine kidney ACE assessed as reduction in hippuryl-histidyl-leucine hydrolysis to hippuric acid release incubated for 30 mins high-throughput colorimetric method; design: species or system Sus scrofa
In short: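 Porcine kidney ACE in 1 M sodium borate buffer pH 8.2 with 0.3 M NaCl and 5 mM HHL substrate (stock); 37 °C for 30 min, stopped with 1 M HCl. Released hippuric acid complexed with pyridine and benzene sulfonyl chloride, cooled on ice, yellow colour read at 410 nm; IC50 from log plots, at least five determinations per concentration.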

[3] = test system: Rattus norvegicus; test: Antihypertensive activity in Norwegian albino rat model of DOCA-salt-induced hypertension assessed as inhibition of systolic blood pressure at 10 mg/kg, po after 4 hrs by non-invasive tail cuff method relative to control; assay type: functional
In short: (§1)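 DOCA-salt hypertensive rats; systolic pressure by tail cuff after 10 mg/kg, recorded hourly from 0 to 10 h; percent inhibition computed. Data as mean ± SEM, repeated-measures ANOVA.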

[4] = test system: Rattus norvegicus; test: Antihypertensive activity in Norwegian albino rat model of DOCA-salt-induced hypertension assessed as inhibition of systolic blood pressure at 10 mg/kg, po after 2 hrs by non-invasive tail cuff method relative to control; assay type: functional; in short: as §1
[5] = test system: Rattus norvegicus; test: Antihypertensive activity in Norwegian albino rat model of DOCA-salt-induced hypertension assessed as inhibition of systolic blood pressure at 10 mg/kg, po after 10 hrs by non-invasive tail cuff method relative to control; assay type: functional; in short: as §1
[6] = test system: Rattus norvegicus; test: Antihypertensive activity in Norwegian albino rat model of DOCA-salt-induced hypertension assessed as inhibition of systolic blood pressure at 10 mg/kg, po after 9 hrs by non-invasive tail cuff method relative to control; assay type: functional; in short: as §1
[7] = test system: Rattus norvegicus; test: Antihypertensive activity in Norwegian albino rat model of DOCA-salt-induced hypertension assessed as inhibition of systolic blood pressure at 10 mg/kg, po after 5 hrs by non-invasive tail cuff method relative to control; assay type: functional; in short: as §1
[8] = test system: Rattus norvegicus; test: Antihypertensive activity in Norwegian albino rat assessed as inhibition of systolic blood pressure at 10 mg/kg, po after 0.15 hrs by invasive carotid artery cannulation method relative to control; assay type: functional
[9] = test system: Rattus norvegicus; test: Antihypertensive activity in Norwegian albino rat model of DOCA-salt-induced hypertension assessed as inhibition of systolic blood pressure at 10 mg/kg, po after 6 hrs by non-invasive tail cuff method relative to control; assay type: functional; in short: as §1
[10] = physchem; conditions: buffer, pH 7.4
[11] = test system: Rattus norvegicus; test: Antihypertensive activity in Norwegian albino rat model of DOCA-salt-induced hypertension assessed as inhibition of systolic blood pressure at 10 mg/kg, po after 3 hrs by non-invasive tail cuff method relative to control; assay type: functional; in short: as §1
[12] = test system: Rattus norvegicus; test: Antihypertensive activity in Norwegian albino rat assessed as inhibition of systolic blood pressure at 10 mg/kg, po after 4 hrs by invasive carotid artery cannulation method relative to control; assay type: functional
[13] = test system: Rattus norvegicus; test: Antihypertensive activity in Norwegian albino rat model of DOCA-salt-induced hypertension assessed as inhibition of systolic blood pressure at 10 mg/kg, po after 7 hrs by non-invasive tail cuff method relative to control; assay type: functional; in short: as §1
[14] = test system: Rattus norvegicus; test: Antihypertensive activity in Norwegian albino rat assessed as inhibition of systolic blood pressure at 10 mg/kg, po after 0.3 hrs by invasive carotid artery cannulation method relative to control; assay type: functional
[15] = test system: Rattus norvegicus; test: Gastrointestinal toxicity in Norwegian rat assessed as ulcerative index at 50 mg/kg, po after 17 hrs; assay type: organism-based; conditions: in vivo
[16] = test system: Rattus norvegicus; test: Antihypertensive activity in Norwegian albino rat assessed as inhibition of systolic blood pressure at 10 mg/kg, po after 1 hr by invasive carotid artery cannulation method relative to control; assay type: functional
[17] = biological target: Myosin light chain kinase, smooth muscle (Homo sapiens, UniProt Q15746); test: Inhibition of MLCK (unknown origin) incubated for 15 mins using [gamma-32P]-ATP by scintillation counting method
In short: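 Active MLCK thawed on ice with kinase assay and dilution buffers and substrate; reaction with γ-32P-ATP incubated 15 min at 30 °C in a water bath, spotted on phosphocellulose P81 paper, washed three times ~10 min in 1% phosphoric acid. Radioactivity by scintillation counting, blank-corrected cpm converted to specific activity (nmol/min/mg); IC50 from log plots, at least five determinations per concentration.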

[18] = test system: Rattus norvegicus; test: Antihypertensive activity in Norwegian albino rat model of DOCA-salt-induced hypertension assessed as inhibition of systolic blood pressure at 10 mg/kg, po after 8 hrs by non-invasive tail cuff method relative to control; assay type: functional; in short: as §1
[19] = test system: Rattus norvegicus; test: Antihypertensive activity in Norwegian albino rat assessed as inhibition of systolic blood pressure at 10 mg/kg, po after 2 hrs by invasive carotid artery cannulation method relative to control; assay type: functional
[20] = test system: Rattus norvegicus; test: Antihypertensive activity in Norwegian albino rat model of DOCA-salt-induced hypertension assessed as inhibition of systolic blood pressure at 10 mg/kg, po after 1 hr by non-invasive tail cuff method relative to control; assay type: functional; in short: as §1
[21] = Retardation factor of the compound by HPTLC method; assay type: physicochemical
In short: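 Pre-coated silica gel 60 F254 plates (200 µm layer); 5 µl sample applied as 5 mm bands; toluene/acetonitrile (9:1) mobile phase, ascending development to 90 mm in a chamber pre-saturated 15 min.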

[22] = AUC (0 to infinity) in Sprague-Dawley rat at 10 mg/kg, iv by HPLC method; assay type: ADME, organism-based; design: dose 10 mg/kg, route intravenous, time infinity; conditions: in vivo
[23] = Oral bioavailability in Sprague-Dawley rat at 20 mg/kg by HPLC method; assay type: ADME, organism-based; conditions: in vivo
[24] = Tmax in Sprague-Dawley rat at 20 mg/kg, po by HPLC method; assay type: ADME, organism-based; conditions: in vivo
[25] = Elimination half life in Sprague-Dawley rat at 10 mg/kg, iv by HPLC method; assay type: ADME, organism-based; conditions: in vivo, read-out: beta t1/2 (converted)
[26] = Cmax in Sprague-Dawley rat at 10 mg/kg, iv by HPLC method; assay type: ADME, organism-based; design: dose 10 mg/kg, route intravenous; conditions: in vivo
[27] = AUC (0 to infinity) in Sprague-Dawley rat at 20 mg/kg, po by HPLC method; assay type: ADME, organism-based; design: dose 20 mg/kg, route oral, time infinity; conditions: in vivo
[28] = Cmax in Sprague-Dawley rat at 20 mg/kg, po by HPLC method; assay type: ADME, organism-based; design: dose 20 mg/kg, route oral; conditions: in vivo
[29] = Retention time of the compound by HPLC method; assay type: physicochemical
In short: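 HPLC run with 20 µl injection, 1.0 ml/min flow, 25 °C, detection at 343 nm or 258 nm depending on compound.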

[30] = Elimination half life in Sprague-Dawley rat at 20 mg/kg, po by HPLC method; assay type: ADME, organism-based; conditions: in vivo, read-out: beta t1/2 (converted)
[31] = test system: Rattus norvegicus; test: Antihypertensive activity in Norwegian albino rat assessed as inhibition of diastolic blood pressure at 10 mg/kg, po after 2 hrs by invasive carotid artery cannulation method relative to control
[32] = test system: Rattus norvegicus; test: Antihypertensive activity in Norwegian albino rat assessed as inhibition of diastolic blood pressure at 10 mg/kg, po after 3 hrs by invasive carotid artery cannulation method relative to control
[33] = test system: Rattus norvegicus; test: Antihypertensive activity in Norwegian albino rat assessed as inhibition of diastolic blood pressure at 10 mg/kg, po after 4 hrs by invasive carotid artery cannulation method relative to control
[34] = test system: Rattus norvegicus; test: Antihypertensive activity in Norwegian albino rat assessed as inhibition of diastolic blood pressure at 10 mg/kg, po after 1 hr by invasive carotid artery cannulation method relative to control
[35] = test system: Rattus norvegicus; test: Antihypertensive activity in Norwegian albino rat assessed as inhibition of diastolic blood pressure at 10 mg/kg, po after 0.3 hrs by invasive carotid artery cannulation method relative to control
[36] = test system: Rattus norvegicus; test: Antihypertensive activity in Norwegian albino rat assessed as inhibition of diastolic blood pressure at 10 mg/kg, po after 0.15 hrs by invasive carotid artery cannulation method relative to control

Chain of Myosin light chain kinase, smooth muscle (Q15746 whole entry): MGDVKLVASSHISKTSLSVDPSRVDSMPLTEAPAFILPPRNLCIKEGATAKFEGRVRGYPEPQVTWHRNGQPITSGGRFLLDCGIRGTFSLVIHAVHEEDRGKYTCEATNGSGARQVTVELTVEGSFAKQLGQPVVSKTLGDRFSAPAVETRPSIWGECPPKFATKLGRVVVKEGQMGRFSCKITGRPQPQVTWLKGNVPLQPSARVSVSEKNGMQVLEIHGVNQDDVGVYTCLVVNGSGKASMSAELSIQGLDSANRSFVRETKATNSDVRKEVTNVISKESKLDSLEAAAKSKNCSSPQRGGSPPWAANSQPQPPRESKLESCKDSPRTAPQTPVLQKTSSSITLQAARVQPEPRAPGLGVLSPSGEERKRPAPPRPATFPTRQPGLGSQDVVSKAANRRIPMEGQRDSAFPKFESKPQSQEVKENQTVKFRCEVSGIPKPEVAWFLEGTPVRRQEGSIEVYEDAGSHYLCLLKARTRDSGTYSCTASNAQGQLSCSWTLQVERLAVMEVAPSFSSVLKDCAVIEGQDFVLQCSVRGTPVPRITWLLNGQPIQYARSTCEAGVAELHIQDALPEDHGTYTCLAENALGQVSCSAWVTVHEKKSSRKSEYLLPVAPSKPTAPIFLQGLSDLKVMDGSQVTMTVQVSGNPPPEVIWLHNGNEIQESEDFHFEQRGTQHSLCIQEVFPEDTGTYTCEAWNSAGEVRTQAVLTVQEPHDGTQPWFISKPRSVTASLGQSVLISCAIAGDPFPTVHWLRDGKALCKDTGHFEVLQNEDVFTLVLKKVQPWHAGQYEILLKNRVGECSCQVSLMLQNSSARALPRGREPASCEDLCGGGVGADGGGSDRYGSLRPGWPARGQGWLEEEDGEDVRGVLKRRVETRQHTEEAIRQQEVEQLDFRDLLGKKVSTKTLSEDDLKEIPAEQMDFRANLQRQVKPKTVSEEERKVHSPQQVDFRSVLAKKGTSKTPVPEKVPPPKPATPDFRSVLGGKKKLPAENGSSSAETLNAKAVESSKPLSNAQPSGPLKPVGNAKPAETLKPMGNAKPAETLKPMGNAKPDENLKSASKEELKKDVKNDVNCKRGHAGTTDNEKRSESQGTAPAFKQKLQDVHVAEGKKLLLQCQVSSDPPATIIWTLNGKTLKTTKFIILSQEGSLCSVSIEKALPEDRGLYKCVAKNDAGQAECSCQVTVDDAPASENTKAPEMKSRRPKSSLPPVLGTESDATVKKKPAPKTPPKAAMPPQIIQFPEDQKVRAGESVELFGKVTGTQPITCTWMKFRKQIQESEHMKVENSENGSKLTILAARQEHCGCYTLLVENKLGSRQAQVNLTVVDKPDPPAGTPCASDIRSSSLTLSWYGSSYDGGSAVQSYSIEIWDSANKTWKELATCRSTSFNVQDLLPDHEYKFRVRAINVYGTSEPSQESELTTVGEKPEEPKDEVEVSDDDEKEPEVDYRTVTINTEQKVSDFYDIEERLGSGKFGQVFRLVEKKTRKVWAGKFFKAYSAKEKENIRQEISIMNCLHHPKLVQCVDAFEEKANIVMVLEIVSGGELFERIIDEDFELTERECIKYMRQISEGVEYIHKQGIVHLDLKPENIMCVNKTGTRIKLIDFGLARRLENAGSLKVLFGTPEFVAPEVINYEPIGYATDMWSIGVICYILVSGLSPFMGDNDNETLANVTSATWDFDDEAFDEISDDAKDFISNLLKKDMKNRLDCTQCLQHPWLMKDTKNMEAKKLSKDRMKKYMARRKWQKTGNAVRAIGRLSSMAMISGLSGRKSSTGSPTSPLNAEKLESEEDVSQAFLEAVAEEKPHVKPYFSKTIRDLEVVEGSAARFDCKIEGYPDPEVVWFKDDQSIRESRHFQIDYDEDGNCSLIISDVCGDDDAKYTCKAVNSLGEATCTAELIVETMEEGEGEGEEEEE

SMILES | inhibition in vivo at 10 mg/kg [1] | IC50 [2] | inhibition in vivo at 10 mg/kg [3] | inhibition in vivo at 10 mg/kg [4] | inhibition in vivo at 10 mg/kg [5] | inhibition in vivo at 10 mg/kg [6] | inhibition in vivo at 10 mg/kg [7] | inhibition in vivo at 10 mg/kg [8] | inhibition in vivo at 10 mg/kg [9] | logD [10] | inhibition in vivo at 10 mg/kg [11] | inhibition in vivo at 10 mg/kg [12] | inhibition in vivo at 10 mg/kg [13] | inhibition in vivo at 10 mg/kg [14] | UI [15] | inhibition in vivo at 10 mg/kg [16] | IC50 ([17]; read-out: IC50) | IC50 ([17]; read-out: pIC50 (converted)) | inhibition in vivo at 10 mg/kg [18] | inhibition in vivo at 10 mg/kg [20] | further results
COC(=O)C1=C(C)N=C2Sc3ccccc3N2C1c1ccc(OC)cc1 (stereo not drawn) | 31% | > 100 µM | 20% | 1.78% | 48.9% | 40% | 24.4% | 4.42% | 25.3% | 4.64 | 13.3% | 42.5% | 31.1% | 7.08% | 0.54 | 15.9% | 2.14 µM | 46700 µM | 35.6% | 1.33% | inhibition in vivo at 10 mg/kg [19]: 27%
COC(=O)C1=C(C)N=C2Sc3ccccc3N2C1c1ccc([N+](=O)[O-])cc1 (stereo not drawn) | 31% | > 100 µM | 24.8% | 4.87% | 46.9% | 46.9% | 27% | 2.21% | 38% | 4.49 | 13.7% | 48.7% | 40.3% | 4.42% | 0.2 | 15.9% | 2.04 µM | 49000 µM | 42.5% | 0% | inhibition in vivo at 10 mg/kg [19]: 24.8%
COC(=O)C1=C(C)N=C2Sc3ccccc3N2C1c1ccc(O)c(OC)c1 (stereo not drawn) | 31% | > 100 µM | 19.8% | 5.41% | 41% | 40.1% | 27.5% | 4.42% | 32.4% | 3.89 | 13.1% | 42.5% | 36.5% | 7.08% | 0.2 | 15.9% | 3.67 µM | 27200 µM | 37.8% | 0.9% | inhibition in vivo at 10 mg/kg [19]: 27%
CCOC(=O)C1=C(C)N=C2Sc3ccccc3N2C1c1cccc([N+](=O)[O-])c1 (stereo not drawn) | 42.2% | > 100 µM | 19.1% | 10.2% | 51.1% | 47.1% | 23.1% | 4% | 27.6% | 4.57 | 14.2% | 52.4% | 37.8% | 20% | 0.2 | 21.8% | 2.1 µM | 47600 µM | 41.8% | 4.89% | Rf [21]: 4.2; AUC(0-inf) [22]: 1.48 µg·h/mL; bioavailability [23]: 56.8%; Tmax [24]: 0.5 h; half-life [25]: 2.5 h; Cmax [26]: 1.63 µg/mL; AUC(0-inf) [27]: 0.84 µg·h/mL; Cmax [28]: 0.4 µg/mL; Retention_time [29]: 3.045 min; inhibition in vivo at 10 mg/kg [19]: 28.9%; half-life [30]: 5.4 h
COC(=O)C1=C(C)NC(C)=C(C(=O)OC)C1c1ccccc1[N+](=O)[O-] [NIFEDIPINE] |  | 2.34 µM | 19.1% | 10.7% | 54.2% | 52% | 23.1% |  | 32.9% |  | 14.2% |  | 41.8% |  | 0.54 |  | 2.02 µM |  | 47.6% | 4.89% | inhibition in vivo at 10 mg/kg [31]: 26.7%; inhibition in vivo at 10 mg/kg [32]: 37.3%; inhibition in vivo at 10 mg/kg [33]: 53.8%; inhibition in vivo at 10 mg/kg [34]: 16%; inhibition in vivo at 10 mg/kg [35]: 13.8%; inhibition in vivo at 10 mg/kg [36]: 6.22%
